Results: ChEMBL document CHEMBL4325867, “Synthesis and biological evaluation of novel H6 analogues as drug resistance reversal agents” (Eur J Med Chem, 2019)

What was measured:
[1] = biological target: T1, ATP-dependent translocase ABCB1 (Homo sapiens, UniProt P08183); experiment: Reversal of P-gp-mediated drug resistance in human KBV cells assessed as potentiation of paclitaxel-induced cytotoxicity by measuring cell survival at 5 uM after 72 hrs by MTT assay (reference value: 98 +/- 19%); type: cell-based
[2] = Cytotoxicity against human KBV cells assessed as cell survival at 5 uM after 72 hrs by MTT assay relative to control; type: cell-based; conditions: read-out: Survival
Method in brief: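 KBV cells (RPMI-1640 with 10% heat-inactivated FCS, 37 °C, 5% CO2, log-phase) were seeded in 96-well plates and exposed to compound alone at 5 µM for 72 h. MTT was added and incubated, then DMSO was added. OD was read at 570 nm and survival rate was calculated.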

[3] = n-octanol/aqueous buffer solution partition coefficient, log P of the compound at pH 6.8 after 4 hrs by HPLC method; type: physicochemical
Method in brief: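 Shake-flask partition between n-octanol and pH 6.8 buffer at a 1:1 ratio, room temperature, shaken 4 h. Compound concentration in each phase measured by HPLC.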

[4] = biological target: T1, ATP-dependent translocase ABCB1; experiment: Reversal of P-gp-mediated drug resistance in human KBV cells assessed as potentiation of paclitaxel-induced cytotoxicity by measuring fold reduction in paclitaxel IC50 at 10 uM after 72 hrs by MTT assay relative to paclitaxel alone; type: cell-based
Method in brief: (§1)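 KBV cells cultured in RPMI-1640 with 10% heat-inactivated fetal calf serum at 37°C, 5% CO2, and used in log phase. Seeded in 96-well plates. Exposed to paclitaxel with or without modulator (5 or 10 µM) for 24, 48 or 72 h. MTT added, formazan dissolved in DMSO, OD read at 570 nm. Survival rate used to derive paclitaxel IC50. RF taken as the fold reduction of IC50 relative to paclitaxel alone.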

[5] = biological target: T1, ATP-dependent translocase ABCB1; experiment: Reversal of P-gp-mediated drug resistance in human KBV cells assessed as potentiation of paclitaxel-induced cytotoxicity by measuring fold reduction in paclitaxel IC50 at 5 uM after 72 hrs by MTT assay relative to paclitaxel alone; type: cell-based; method in brief: as §1

T1 sequence (P08183 whole entry): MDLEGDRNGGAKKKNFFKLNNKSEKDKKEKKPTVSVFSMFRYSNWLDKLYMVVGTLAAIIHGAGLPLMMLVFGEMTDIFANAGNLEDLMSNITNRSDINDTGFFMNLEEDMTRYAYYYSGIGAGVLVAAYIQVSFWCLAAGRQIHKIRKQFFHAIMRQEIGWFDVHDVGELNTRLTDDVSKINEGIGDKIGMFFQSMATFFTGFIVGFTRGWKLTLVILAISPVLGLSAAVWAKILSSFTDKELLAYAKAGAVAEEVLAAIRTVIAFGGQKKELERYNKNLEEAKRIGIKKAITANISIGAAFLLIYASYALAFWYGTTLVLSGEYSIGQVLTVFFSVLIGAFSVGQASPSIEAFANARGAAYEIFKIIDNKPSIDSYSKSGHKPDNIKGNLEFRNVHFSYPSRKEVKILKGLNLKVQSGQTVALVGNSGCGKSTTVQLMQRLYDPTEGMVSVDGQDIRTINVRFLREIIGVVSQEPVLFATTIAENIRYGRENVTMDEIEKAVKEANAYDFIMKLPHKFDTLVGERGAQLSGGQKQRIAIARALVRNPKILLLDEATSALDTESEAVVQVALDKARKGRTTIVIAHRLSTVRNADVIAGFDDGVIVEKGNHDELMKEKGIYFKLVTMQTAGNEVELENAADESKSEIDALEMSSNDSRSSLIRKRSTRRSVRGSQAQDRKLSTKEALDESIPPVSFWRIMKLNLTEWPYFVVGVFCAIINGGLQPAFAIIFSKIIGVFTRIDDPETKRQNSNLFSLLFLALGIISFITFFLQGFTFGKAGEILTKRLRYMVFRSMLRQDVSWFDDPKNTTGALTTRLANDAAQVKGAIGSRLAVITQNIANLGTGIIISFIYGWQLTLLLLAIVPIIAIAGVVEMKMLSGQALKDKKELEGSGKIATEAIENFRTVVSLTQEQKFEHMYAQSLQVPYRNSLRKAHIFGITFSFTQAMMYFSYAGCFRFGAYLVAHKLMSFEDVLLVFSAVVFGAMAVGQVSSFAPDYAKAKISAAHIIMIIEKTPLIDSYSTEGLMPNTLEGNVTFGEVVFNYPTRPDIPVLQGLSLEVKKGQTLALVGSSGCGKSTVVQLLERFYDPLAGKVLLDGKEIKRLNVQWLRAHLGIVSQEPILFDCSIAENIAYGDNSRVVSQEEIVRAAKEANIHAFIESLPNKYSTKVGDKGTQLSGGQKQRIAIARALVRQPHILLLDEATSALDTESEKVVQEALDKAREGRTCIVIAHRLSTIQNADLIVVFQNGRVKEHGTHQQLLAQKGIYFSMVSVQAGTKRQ

| SMILES | Survival [1] | viability at 72 h, 5 µM [2] | logD at 4 h [3] | fold change (FC) [4] | fold change (FC) [5] |
| --- | --- | --- | --- | --- | --- |
| CC1(C)CC[C@]2(C(=O)OCCCOC(=O)[C@]34CCC(C)(C)C[C@H]3C3=CC[C@@H]5[C@@]6(C)CC[C@H](O)[C@@](C)(CO)[C@@H]6CC[C@@]5(C)[C@]3(C)CC4)CC[C@]3(C)C(=CC[C@@H]4[C@@]5(C)CC[C@H](O)[C@@](C)(CO)[C@@H]5CC[C@]43C)[C@@H]2C1 | 45% | 107% | – | – | – |
| CC1(C)CC[C@]2(C(=O)ONC(=O)CCC(=O)O)CC[C@]3(C)C(=CC[C@@H]4[C@@]5(C)Cc6nccnc6[C@@](C)(CO)[C@@H]5CC[C@]43C)[C@@H]2C1 | 112% | 89% | -0.78 | – | – |
| CC1(C)CC[C@]2(C(=O)O)CC[C@]3(C)C(=CC[C@@H]4[C@@]5(C)Cc6nccnc6[C@@](C)(CO)[C@@H]5CC[C@]43C)[C@@H]2C1 | 61% | 89% | 0.24 | – | – |
| CC1(C)CC[C@]2(C(=O)N[C@@H](CCC(=O)O)C(=O)O)CC[C@]3(C)C(=CC[C@@H]4[C@@]5(C)Cc6nccnc6[C@@](C)(CO)[C@@H]5CC[C@]43C)[C@@H]2C1 | 80% | 91% | -0.66 | – | – |
| CC1(C)CC[C@]2(C(=O)On3nnc4ccc(Cl)cc43)CC[C@]3(C)C(C(=O)C[C@@H]4[C@@]5(C)CCC(=O)[C@@](C)(CO)[C@@H]5CC[C@]43C)[C@@H]2C1 (stereo partly drawn) | 112% | 98% | 0.1 | – | – |
| CC1(C)CC[C@]2(C(=O)On3nnc4ccccc43)CC[C@]3(C)C(C(=O)C[C@@H]4[C@@]5(C)CCC(=O)[C@@](C)(CO)[C@@H]5CC[C@]43C)[C@@H]2C1 (stereo partly drawn) | 127% | 110% | 0.14 | – | – |
| CC1(C)CC[C@]2(C(=O)On3nnc4cccnc43)CC[C@]3(C)C(=CC[C@@H]4[C@@]5(C)CC[C@H](O)[C@@](C)(CO)[C@@H]5CC[C@]43C)[C@@H]2C1 | 115% | 94% | -0.23 | – | – |
| CC1(C)CC[C@]2(C(=O)N[C@@H](CO)C(=O)O)CC[C@]3(C)C(=CC[C@@H]4[C@@]5(C)Cc6nccnc6[C@@](C)(CO)[C@@H]5CC[C@]43C)[C@@H]2C1 | 76% | 102% | -0.11 | – | – |
| CC1(C)CC[C@]2(C(=O)OCCCCCOC(=O)[C@]34CCC(C)(C)C[C@H]3C3=CC[C@@H]5[C@@]6(C)CC[C@H](O)[C@@](C)(CO)[C@@H]6CC[C@@]5(C)[C@]3(C)CC4)CC[C@]3(C)C(=CC[C@@H]4[C@@]5(C)CC[C@H](O)[C@@](C)(CO)[C@@H]5CC[C@]43C)[C@@H]2C1 | 42% | 123% | – | – | – |
| COc1ccc(CCN(C)CCCC(C#N)(c2ccc(OC)c(OC)c2)C(C)C)cc1OC (stereo not drawn) | 23% | – | – | – | – |
| CC(C)C[C@H](NC(=O)[C@]12CCC(C)(C)C[C@H]1C1=CC[C@@H]3[C@@]4(C)Cc5nccnc5[C@@](C)(CO)[C@@H]4CC[C@@]3(C)[C@]1(C)CC2)C(=O)O | 76% | 130% | 0.08 | – | – |
| CC1(C)CC[C@]2(C(=O)O)CC[C@]3(C)C(=CC[C@@H]4[C@@]5(C)Cc6nccnc6[C@@](C)(COC(=O)CCC(=O)O)[C@@H]5CC[C@]43C)[C@@H]2C1 | 102% | 96% | -0.28 | – | – |
| CC1(C)CC[C@]2(C(=O)N[C@@H](Cc3ccccc3)C(=O)O)CC[C@]3(C)C(=CC[C@@H]4[C@@]5(C)Cc6nccnc6[C@@](C)(CO)[C@@H]5CC[C@]43C)[C@@H]2C1 | 129% | 94% | -0.32 | – | – |
| CC1(C)CC[C@]2(C(=O)N3CCC[C@H]3C(=O)O)CC[C@]3(C)C(=CC[C@@H]4[C@@]5(C)Cc6nccnc6[C@@](C)(CO)[C@@H]5CC[C@]43C)[C@@H]2C1 | 91% | 121% | 0.38 | – | – |
| CC1(C)CC[C@]2(C(=O)NCC(=O)O)CC[C@]3(C)C(=CC[C@@H]4[C@@]5(C)Cc6nccnc6[C@@](C)(CO)[C@@H]5CC[C@]43C)[C@@H]2C1 | 101% | 96% | -0.43 | – | – |
| CC1(C)CC[C@]2(C(=O)OCCCCOC(=O)[C@]34CCC(C)(C)C[C@H]3C3=CC[C@@H]5[C@@]6(C)CC[C@H](O)[C@@](C)(CO)[C@@H]6CC[C@@]5(C)[C@]3(C)CC4)CC[C@]3(C)C(=CC[C@@H]4[C@@]5(C)CC[C@H](O)[C@@](C)(CO)[C@@H]5CC[C@]43C)[C@@H]2C1 | 44% | 92% | – | – | – |

| SMILES | Survival [1] | viability at 72 h, 5 µM [2] | logD at 4 h [3] | fold change (FC) [4] | fold change (FC) [5] |
| --- | --- | --- | --- | --- | --- |
| CSCC[C@H](NC(=O)[C@]12CCC(C)(C)C[C@H]1C1=CC[C@@H]3[C@@]4(C)Cc5nccnc5[C@@](C)(CO)[C@@H]4CC[C@@]3(C)[C@]1(C)CC2)C(=O)O | 94% | 94% | -0.2 | – | – |
| CC1(C)CC[C@]2(C(=O)N[C@@H](CC(=O)O)C(=O)O)CC[C@]3(C)C(=CC[C@@H]4[C@@]5(C)Cc6nccnc6[C@@](C)(CO)[C@@H]5CC[C@]43C)[C@@H]2C1 | 81% | 90% | -0.39 | – | – |
| C[C@H](NC(=O)[C@]12CCC(C)(C)C[C@H]1C1=CC[C@@H]3[C@@]4(C)Cc5nccnc5[C@@](C)(CO)[C@@H]4CC[C@@]3(C)[C@]1(C)CC2)C(=O)O | 264% | 98% | -1.07 | – | – |
| CC1(C)CC[C@]2(C(=O)OCCN)CC[C@]3(C)C(=CC[C@@H]4[C@@]5(C)Cc6nccnc6[C@@](C)(CO)[C@@H]5CC[C@]43C)[C@@H]2C1 | 24% | 116% | 0.36 | – | – |
| CC1(C)CC[C@]2(C(=O)O)CC[C@]3(C)C(=CC[C@@H]4[C@@]5(C)Cc6nccnc6[C@@](C)(COC(=O)C6CCCCC6C(=O)O)[C@@H]5CC[C@]43C)[C@@H]2C1 (stereo partly drawn) | 100% | 95% | -0.33 | – | – |
| COC(=O)CCC(=O)NOC(=O)[C@]12CCC(C)(C)C[C@H]1C1=CC[C@@H]3[C@@]4(C)Cc5nccnc5[C@@](C)(CO)[C@@H]4CC[C@@]3(C)[C@]1(C)CC2 | 32% | 86% | -1.24 | – | – |
| CC1(C)CC[C@]2(C(=O)n3ccnc3)CC[C@]3(C)C(=CC[C@@H]4[C@@]5(C)CC[C@H](O)[C@@](C)(CO)[C@@H]5CC[C@]43C)[C@@H]2C1 | – | – | -0.4 | – | – |
| Cl.Cl.Cl.O[C@@H](COc1cccc2ncccc12)CN1CCN([C@@H]2c3ccccc3[C@@H]3[C@H](c4ccccc42)C3(F)F)CC1 [ZOSUQUIDAR TRIHYDROCHLORIDE] | – | – | – | 114.11 | 32.5 |
| COc1cc2c(cc1OC)CN(CCc1ccc(NC(=O)c3cc(OC)c(OC)cc3NC(=O)c3cnc4ccccc4c3)cc1)CC2 | – | – | – | 89.41 | 75.95 |
| CC1(C)CC[C@]2(C(=O)O)CC[C@]3(C)C(C(=O)C[C@@H]4[C@@]5(C)CCC(=O)[C@@](C)(CO)[C@@H]5CC[C@]43C)[C@@H]2C1 (stereo partly drawn) | 104% | 102% | – | – | – |
| CC1(C)CC[C@]2(C(=O)O)CC[C@]3(C)C(=CC[C@@H]4[C@@]5(C)CC[C@H](O)[C@@](C)(CO)[C@@H]5CC[C@]43C)[C@@H]2C1 [HEDERAGENIN] | 100% | – | – | – | – |
| CC1(C)CC[C@]2(C(=O)On3nnc4ccc(Cl)cc43)CC[C@]3(C)C(=CC[C@@H]4[C@@]5(C)CC[C@H](O)[C@@](C)(CO)[C@@H]5CC[C@]43C)[C@@H]2C1 | 111% | 97% | -0.75 | – | – |
| CC1(C)CC[C@]2(C(=O)N[C@@H](Cc3ccc(O)cc3)C(=O)O)CC[C@]3(C)C(=CC[C@@H]4[C@@]5(C)Cc6nccnc6[C@@](C)(CO)[C@@H]5CC[C@]43C)[C@@H]2C1 | 68% | 76% | -0.03 | – | – |
| CC1(C)CC[C@]2(C(=O)OCCOC(=O)[C@]34CCC(C)(C)C[C@H]3C3=CC[C@@H]5[C@@]6(C)CC[C@H](O)[C@@](C)(CO)[C@@H]6CC[C@@]5(C)[C@]3(C)CC4)CC[C@]3(C)C(=CC[C@@H]4[C@@]5(C)CC[C@H](O)[C@@](C)(CO)[C@@H]5CC[C@]43C)[C@@H]2C1 | 37% | 136% | – | – | – |
| CC1(C)CC[C@]2(C(=O)O)CC[C@]3(C)C(=CC[C@@H]4[C@@]5(C)Cc6nccnc6[C@@](C)(COC(=O)c6ccccc6C(=O)O)[C@@H]5CC[C@]43C)[C@@H]2C1 | 85% | 116% | -0.66 | – | – |
| CC(C)[C@H](NC(=O)[C@]12CCC(C)(C)C[C@H]1C1=CC[C@@H]3[C@@]4(C)Cc5nccnc5[C@@](C)(CO)[C@@H]4CC[C@@]3(C)[C@]1(C)CC2)C(=O)O | 114% | 83% | -0.78 | – | – |
